Results on 3 compounds are retold here after ChEMBL document CHEMBL1135117, “Identification of potent and selective oxytocin antagonists. Part 2: further investigation of benzofuran derivatives” (Bioorg Med Chem Lett, 2002).

A short description of series [1]: Tested for the pharmacokinetic parameter in rat and expressed as area under curve. The format is ADME, organism-based. Details: concentration or dose not given beside the values. The conditions noted are these: in vivo.
Series [2] is described as follows: Clearance in rat. The format is ADME, organism-based. The conditions noted are these: in vivo.
The nature of series [3]: Bioavailability in rat. The series is classed as ADME, organism-based. The note with it: in vivo.
The target of series [4] is T1, Oxytocin receptor (Homo sapiens, UniProt P30559).
T1 sequence (P30559 whole entry): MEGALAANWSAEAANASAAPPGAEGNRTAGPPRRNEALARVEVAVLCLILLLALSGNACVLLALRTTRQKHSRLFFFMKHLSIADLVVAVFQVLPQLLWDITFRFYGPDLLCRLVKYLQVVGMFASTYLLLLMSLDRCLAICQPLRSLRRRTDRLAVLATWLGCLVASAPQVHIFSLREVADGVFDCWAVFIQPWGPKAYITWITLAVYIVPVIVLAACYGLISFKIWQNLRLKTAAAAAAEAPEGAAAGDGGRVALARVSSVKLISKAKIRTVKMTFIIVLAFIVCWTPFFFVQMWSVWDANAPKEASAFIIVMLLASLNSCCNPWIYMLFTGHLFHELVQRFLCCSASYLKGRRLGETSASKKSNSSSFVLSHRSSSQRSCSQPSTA
Description: Displacement of 3[H]oxytocin from human oxytocin receptor.

Series [5] addresses Albumin (Homo sapiens, UniProt P02768). Description: Compound was tested for Serum albumin binding.
In series [6] the target is T2, Oxytocin receptor (Homo sapiens) (UniProt P30559).
T2 sequence (whole entry): T1 sequence (P30559 whole entry)
Description: Tested for ratio of displacement of 3H oxytocin from human OT in presence and absence of 50 mg/mL human serum albumin. The procedure, abridged: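 Displacement of [3H]oxytocin from human OT receptor, with IC50 measured with and without 50 mg/mL human serum albumin. The radioligand was made up in buffer containing 100 mg/mL HSA, a pre-dilution level. The value is the ratio of the IC50 with HSA to the IC50 without HSA.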
On the technique in general: Loss of bound radioactivity is the signal in a displacement assay; it reports binding, not function.

Series [7] is described as follows: Compound was tested for its half life in rat. The series is classed as ADME, organism-based. The conditions noted are these: in vivo.
Series [8] is described as follows: Compound was tested for plasma clearance in rat. The series is classed as ADME, organism-based.
For series [9], the target named is T3, Oxytocin receptor (Rattus norvegicus, UniProt P70536).
T3 sequence (P70536 whole entry): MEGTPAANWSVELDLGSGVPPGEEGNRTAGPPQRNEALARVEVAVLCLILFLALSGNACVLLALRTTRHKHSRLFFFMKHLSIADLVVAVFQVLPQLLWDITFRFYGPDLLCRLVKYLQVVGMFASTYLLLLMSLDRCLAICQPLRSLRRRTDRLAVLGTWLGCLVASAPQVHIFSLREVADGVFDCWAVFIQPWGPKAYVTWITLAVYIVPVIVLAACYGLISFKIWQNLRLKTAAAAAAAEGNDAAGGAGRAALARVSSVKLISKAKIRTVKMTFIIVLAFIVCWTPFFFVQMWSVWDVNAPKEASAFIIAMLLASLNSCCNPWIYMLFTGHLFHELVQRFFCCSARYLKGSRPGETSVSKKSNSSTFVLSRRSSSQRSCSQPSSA
Put plainly: Compound was tested for displacement of 3[H] oxytocin from rat OT receptor (in vitro). In outline: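 Myometrium from rats that littered within 2 h, homogenised in sucrose buffer; membrane fraction pelleted at 48,000g, 4 °C. Filtration binding with [3H]oxytocin at 1 nM in 50 mM HEPES, 10 mM MgCl2, pH 7.4, plus competing ligand. Incubation 1 h at room temperature, then GF/C filtration, ice-cold buffer washes, scintillation counting of bound label.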

Series [10] is described as follows: Tested for lipophilicity. The format is physicochemical. The conditions noted are these: octanol/water.
The species named for series [11] is Rattus norvegicus. Put plainly: Serum concentration for 50% inhibition of uterine contractility response to oxytocin in rat. The format is functional, organism-based. The procedure, abridged:
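Adult female AHA rats pre-treated 18 h with diethylstilboestrol (250 µg/kg ip, corn oil), anaesthetised with pentobarbitone (60 mg/kg ip); uterine tension ~2 g. OT 0.3 µg/kg iv given 3–180 min after a single iv bolus of antagonist (DMSO/PEG200/water 20:50:30). Response = 10-min area under the contraction–time curve. Plasma drug measured by mass spectrometry in serial blood samples.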

Series [12] is described as follows: Compound was tested for half life in dog. The format is ADME, organism-based, Canis lupus familiaris. The note with it: in vivo.
The nature of series [13]: Bioavailability in dog. The series is classed as ADME, organism-based, Canis lupus familiaris. The note with it: in vivo.
The nature of series [14]: Tested for plasma clearance in dog. The format is ADME, organism-based, Canis lupus familiaris.
Series [15] addresses Vasopressin V1a receptor (Homo sapiens, UniProt P37288). Description: Compound was tested for its ability to displace vasopressin from human Vasopressin V1a receptor.

Albumin, sequence (P02768 whole entry): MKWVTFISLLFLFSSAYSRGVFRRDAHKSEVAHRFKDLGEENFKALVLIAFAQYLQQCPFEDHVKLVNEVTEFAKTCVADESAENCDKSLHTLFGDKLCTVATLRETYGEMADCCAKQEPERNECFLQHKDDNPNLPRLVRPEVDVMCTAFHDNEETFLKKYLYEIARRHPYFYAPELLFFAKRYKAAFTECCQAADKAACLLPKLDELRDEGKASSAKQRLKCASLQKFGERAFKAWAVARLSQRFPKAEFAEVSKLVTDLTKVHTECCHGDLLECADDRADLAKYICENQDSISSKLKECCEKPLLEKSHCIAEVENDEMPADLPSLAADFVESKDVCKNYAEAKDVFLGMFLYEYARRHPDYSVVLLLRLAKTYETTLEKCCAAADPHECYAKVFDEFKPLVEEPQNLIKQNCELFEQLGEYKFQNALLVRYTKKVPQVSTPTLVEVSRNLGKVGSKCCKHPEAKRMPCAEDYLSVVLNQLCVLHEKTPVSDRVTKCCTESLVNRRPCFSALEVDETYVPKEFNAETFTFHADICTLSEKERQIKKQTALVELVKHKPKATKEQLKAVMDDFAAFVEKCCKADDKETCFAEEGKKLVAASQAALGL
Vasopressin V1a receptor, sequence (P37288 whole entry): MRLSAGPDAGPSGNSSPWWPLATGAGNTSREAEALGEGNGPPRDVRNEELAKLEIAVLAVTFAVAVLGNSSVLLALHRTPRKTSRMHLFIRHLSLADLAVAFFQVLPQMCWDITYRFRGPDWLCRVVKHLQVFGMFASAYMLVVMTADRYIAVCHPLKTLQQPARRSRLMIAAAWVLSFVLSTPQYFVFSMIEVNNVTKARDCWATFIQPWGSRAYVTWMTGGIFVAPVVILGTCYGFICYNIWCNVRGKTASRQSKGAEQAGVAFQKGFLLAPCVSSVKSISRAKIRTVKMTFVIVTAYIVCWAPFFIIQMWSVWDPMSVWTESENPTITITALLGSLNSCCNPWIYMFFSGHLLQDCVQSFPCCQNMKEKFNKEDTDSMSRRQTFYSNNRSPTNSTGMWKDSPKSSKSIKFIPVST

Turning to `O=C(c1ccc2oc(CN3CCC(n4cc(C(F)(F)F)ccc4=O)CC3)cc2c1)N1CCC(N2C(=O)OCc3ccccc32)CC1`, the AUC in series [1] is 12000 ng·h/mL. The compound also showed a clearance in [2] of 6 mL/min/kg. This compound also gave a bioavailability in series [3] of 79%. The compound further showed a Ki in series [4] of 794 nM. In series [5], this compound had a Binding of 93%. Besides, in series [6], the HSA shift was 4. For the same compound, in series [7], the half-life was 1.7 h.
In the case of `O=C(Cn1cc(C(F)(F)F)ccc1=O)NCc1cc2cc(C(=O)N3CCC(N4C(=O)OCc5ccccc54)CC3)cnc2o1`, in series [3], the bioavailability turned out to be 2%. Besides, the clearance in series [8] is 26 mL/min/kg. Also, the IC50 in series [9] came to 744 nM; in series [11], 20 nM. In addition, in series [4], the Ki is 3.16 nM. In addition, the logD in series [10] came to 1.85. The Binding in series [5] came to 86.2%. For the same compound, the HSA shift in series [6] came out at 19. In [7], this compound showed a half-life of 0.6 h.
Regarding `CCOc1ccn(CC(=O)NCc2cc3cc(C(=O)N4CCC(N5C(=O)OCc6ccccc65)CC4)ccc3o2)c(=O)n1`, the half-life was 1.9 h in series [12] and 0.8 h in series [7]. The results for the bioavailability in series [3] and in series [13] were 2% and 43%, respectively. The clearance in series [8] was found to be 35 mL/min/kg; in series [14], 12 mL/min/kg. For the same compound, the Ki in [4] was 2 nM; in [15], 1580 nM.

By AUC is commonly meant concentration integrated over time. For orientation: clearance means the rate of elimination divided by the concentration. Usually bioavailability stands for the share of a dose that reaches the circulation, judged against a reference dose that is usually intravenous. By Ki is commonly meant a measure of affinity in units of concentration, obtained from inhibition or displacement. In general, half-life refers to how long it takes for the measured level to halve. As a reminder, the IC50 is the concentration at which inhibition is half-maximal. A word on the logD: it is the decadic logarithm of the distribution of all forms, ionised or not, between an organic phase and buffer at a given pH.
